Screening results: PubChem BioAssay, several laboratories
OX1R antag-1: blocks the human orexin 1 receptor | 1.8% of 330,000 active | O43613 | AID 485270 | OX1R-expressing cells, FRET antagonist read-out | inhibition, % at 6.6 µM; in the data active = inhibition mostly above about 38%, no sharp cut-off; inactive = mostly below about 40%;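 also: 0% = agonist challenge alone and 100% = reference antagonist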
Target sequence (O43613 whole entry, looked up): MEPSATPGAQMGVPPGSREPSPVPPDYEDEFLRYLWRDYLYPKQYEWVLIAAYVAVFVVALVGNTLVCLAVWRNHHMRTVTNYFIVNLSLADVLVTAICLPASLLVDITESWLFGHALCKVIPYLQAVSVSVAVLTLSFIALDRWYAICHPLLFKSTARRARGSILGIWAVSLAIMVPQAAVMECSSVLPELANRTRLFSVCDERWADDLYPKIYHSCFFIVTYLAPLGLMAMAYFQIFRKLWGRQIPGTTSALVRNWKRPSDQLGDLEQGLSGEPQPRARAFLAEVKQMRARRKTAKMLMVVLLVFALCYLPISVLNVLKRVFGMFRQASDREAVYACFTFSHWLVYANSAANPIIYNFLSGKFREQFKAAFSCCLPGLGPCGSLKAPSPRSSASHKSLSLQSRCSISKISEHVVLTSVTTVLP
OX1R antag-2: human HCRTR1 antagonism | O43613 | CHO/OX1R cells, Fluo-8 calcium fluorescence, orexin A | inhibition, % at 5 µM | 0.43% of 330,000 active | AID 434989;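 active = inhibition above its plate's threshold, mean inhibition of all tested compounds on the plate plus 3 SD, cut at about 37% in these data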;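 also: 0% = orexin A challenge wells and 100% = SB-334867-A antagonist wells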
TAAR1 agonist: human TAAR1 agonism | CHO RD-HGA16 TAAR1, Fluo-8 calcium fluorescence; vehicle wells 0%, saturating PEA agonist 100% | 0.99% of 360,000 active | activation, % at 3 µM | Q96RJ0;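 active = activation above the mean activation of all test compounds in the run plus 3 SD, cut at about 38% in these data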
Target sequence (Q96RJ0 whole entry, looked up): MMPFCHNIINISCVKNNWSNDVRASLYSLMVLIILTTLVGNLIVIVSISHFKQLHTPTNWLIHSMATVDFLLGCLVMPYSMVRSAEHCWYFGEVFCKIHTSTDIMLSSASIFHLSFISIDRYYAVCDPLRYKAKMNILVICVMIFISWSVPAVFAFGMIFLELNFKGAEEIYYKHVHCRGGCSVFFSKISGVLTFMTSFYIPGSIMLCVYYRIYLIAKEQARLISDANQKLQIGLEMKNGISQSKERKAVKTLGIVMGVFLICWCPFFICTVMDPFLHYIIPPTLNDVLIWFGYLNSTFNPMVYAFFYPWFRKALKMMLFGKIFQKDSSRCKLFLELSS
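System: CHO-derived RD-HGA16 cells with stable Gα16 and human TAAR1. Times: 17-24 h plating, Fluo-8 75 min 37 °C, 30 min RT. Measured by: calcium-sensitive Fluo-8 signal, excitation 470-495, emission 515-575 nm. Read-out basis: % activation relative to PEA EC100 response. Control set: DMSO and PEA EC100. Repeats: no replicates (n 1).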
NTR1 agonist: NTR1 (human) agonism; 0.17% of 330,000 active; activation, % at 20 µM; NTR1-U2OS beta-arrestin-GFP spot imaging, agonist mode; AID 493036; P30989;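 active = activation at or above 40% of the spot to cytoplasm intensity ratio, with at least 20 cells analyzed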;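 also: 0% = DMSO without peptide and 100% = 100 nM NTR1 peptide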
CHO parental Ca: counter-screen for OX1R antagonists: effect in parental CHO cells; inhibition, % at 5.6 µM; AID 463079; parental CHO-K1, ATP-induced calcium, Fluo-8 fluorescence; 0.63% of 330,000 active;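 active = inhibition above that plate's mean sample inhibition plus 3 SD, cut at about 26% in these data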;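 also: 0% = ATP-challenged DMSO wells and 100% = DMSO wells without ATP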
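Assay system: parental CHO cells; Read-out basis: percent inhibition of ATP-evoked calcium rise, normalized to controls; Benchmarks: ATP and no-ATP DMSO wells; Compound dosing: single nominal dose of 5.6 µM per compound; Signal: Fluo-8 calcium dye fluorescence; Also added: ATP as calcium-mobilizing challenge; Repeats: singlicate.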
TAAR1 antag: antagonists of human TAAR1 | Q96RJ0 | 1.5% of 360,000 active | AID 624466 | inhibition, % at 3 µM | CHO RD-HGA16 TAAR1, Fluo-8 calcium fluorescence, antagonist;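 active = inhibition above a per-plate cutoff, the mean inhibition of test compounds on that plate plus 3 SD, cut at about 49% in these data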;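 also: 0% = DMSO plus EC80 beta-PEA response and 100% = DMSO alone without agonist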
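System: RD-HGA16 CHO cells with stable hTAAR1 and Gα16 | Probe or stimulus: EC80 β-phenethylamine stimulus | Dosing: 3 µM, single point | Times: Dye loading 75 min at 37 °C, then 30 min room temperature | Measured by: Fluo-8 calcium-sensitive fluorescence | Read-out basis: % inhibition of agonist calcium response | Replicates: n of 1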
* = called active by the depositor; . = no result shown. The list is not random: actives were taken first. Their share in the collection is about 4%.

SMILES | OX1R antag-1 | OX1R antag-2 | TAAR1 agonist | NTR1 agonist | CHO parental Ca | TAAR1 antag
Cc1cccc(OCC(=O)NCCCNC(=O)c2ccco2)c1 | 15.6 | -9.1 | 1.1 | -2.0 | -4.8 | 1.6
O=C(CNC(=O)c1ccco1)OCC(=O)c1ccc([N+](=O)[O-])cc1 | 41.1* | -10.2 | -2.4 | -0.2 | -6.8 | -2.2
CCOc1cc(/C=N/NC(N)=O)cc(Br)c1OCC(=O)Nc1ccccc1C | 17.2 | -31.8 | 33.3 | 3.6 | -12.5 | 47.0
COc1ccc2c(c1)c1nnc(SC)nc1n2C | 48.5* | -1.2 | 19.6 | 1.3 | -8.3 | 5.1
CC(=O)Nc1ccc(N=NC2C(=O)N(C(N)=S)N=C2C)cc1 (stereo not drawn) | 33.5* | -9.7 | 5.5 | 0.3 | -6.9 | 1.3
COc1ccc(-c2cc(-c3nnc(COC(=O)C4CC4)o3)c3ccccc3n2)cc1OC | 19.3 | -13.4 | 8.9 | 1.3 | -2.2 | 51.9*
Cc1ccccc1CNc1ncnc2cc(Cl)ccc12 | 14.5 | -28.3 | 9.7 | 0.2 | -11.5 | 24.3
C[C@@H]1CCC(=O)N(CC[C@H](Oc2ccccc2)c2ccccc2)CC1 | 25.6 | -24.6 | 4.3 | 0.0 | -28.7 | -12.1
CNc1ncn(-c2c(C)cccc2C)c(=O)n1 | . | . | 1.4 | . | . | -14.2
CC(CCCC(C)(C)O)NC(=O)c1cc(COc2ccc3ncccc3c2)on1 (stereo not drawn) | 14.1 | -11.5 | 9.0 | 0.6 | 24.5* | 17.3
CCC(C)(C)n1nnnc1C(c1ccc(F)cc1)N1CCN(C(=O)c2ccco2)CC1 (stereo not drawn) | 14.8 | -26.6 | 0.1 | 0.3 | -6.9 | 5.0
OC(CNCC1CCCO1)Cn1c2ccc(Cl)cc2c2cc(Cl)ccc21 (stereo not drawn) | 7.7 | 25.7 | 19.5 | 9.3 | 14.7 | 29.5
COc1cccc(NC(=O)c2nnn(CC(=O)Nc3cc(C)cc(C)c3)c2N)c1 | -2.9 | -3.1 | 5.3 | 1.2 | 10.1 | -15.1
CC(=O)N1c2ccc(S(=O)(=O)NCC3CCC(C(=O)N4CCCC(C)C4)CC3)cc2CC1C (stereo not drawn) | -1.9 | -37.6 | 2.5 | -0.8 | -24.6 | -6.8
Cc1ccc(F)cc1CNC(=O)c1cc(COc2ccc3ncccc3c2)on1 | 36.9 | 36.5 | 22.8 | -0.4 | 32.2* | 41.1
Cc1cc2c(NCCc3ccccc3)ncnc2s1 | 53.9* | 48.7* | 4.0 | -0.1 | 63.8* | 18.9
CCCCOC(=O)CCn1c(=S)oc2ccccc21 | 5.9 | -42.2 | 44.5* | 0.8 | -7.0 | 25.1
NS(=O)(=O)c1cccc(NC(=O)CSc2nc3ccccc3c(=O)n2CC2CCCO2)c1 (stereo not drawn) | . | . | 2.4 | -0.2 | . | 4.8
O=C(N[C@H](C(=O)N1CCC[C@H]1C(=O)NC1CCCC1)C1CCCCC1)C1CCCC1 | . | . | 1.7 | . | . | -12.9
CN(Cc1ccco1)C(=O)[C@@H](Cc1ccccc1)NC(=O)[C@H]1O[C@@H](n2ccc(=O)[nH]c2=O)[C@H](O)[C@@H]1O | . | . | 0.5 | . | . | -28.5
c1ccc(-c2noc(-c3cccc4ccccc34)n2)nc1 | 66.2* | -8.8 | 25.1 | 5.1 | -36.5 | -7.6
O=C(c1ccco1)N1CCN(C(=O)c2ccccc2OCc2ccc(Cl)cc2)CC1 | 21.8 | -27.7 | 3.6 | 0.6 | -16.9 | -5.5
CC(C)C(NS(=O)(=O)c1cccc2nsnc12)C(=O)Nc1nccs1 (stereo not drawn) | 36.6 | -10.8 | -0.5 | 1.1 | -10.7 | 5.2
CCCCNc1c(-c2cccc(-c3ccc(OC)cc3)c2)nc2ccc(C)cn12 | 52.3 | 46.5* | 11.6 | 35.7 | 73.8* | 81.2*
COc1ccc(C(c2nnnn2C2CCCCC2)N2CCN(C/C=C/c3ccccc3)CC2)cc1 (stereo not drawn) | . | . | -1.0 | . | . | -16.1
SMILES | OX1R antag-1 | OX1R antag-2 | TAAR1 agonist | NTR1 agonist | CHO parental Ca | TAAR1 antag
COc1cc(/C=N/NC(=S)NC(C)C)ccc1OCC(=O)Nc1c(C)cc(C)cc1C | 7.0 | -19.1 | 7.2 | 17.3 | -3.0 | 49.8*
CCCCc1c(-c2ccccc2OC)ncn1Cc1ccc(F)cc1F | . | . | -0.2 | . | . | -17.6
O=C(NCc1cccs1)C(NS(=O)(=O)c1cccc2nsnc12)c1ccccc1 (stereo not drawn) | 49.2* | -26.8 | 0.4 | -2.5 | -18.4 | -23.0
C=CCOn1c(=O)c(-c2ccc(C)cc2)[n+]([O-])c2ccccc21 | 28.7 | -19.5 | -1.3 | 0.3 | -12.2 | -4.1
Cc1ccc(NC(=O)C(C)c2ccc(-c3ccccc3)c(F)c2)cc1 (stereo not drawn) | 42.1 | 31.6 | 3.6 | 2.1 | 34.2 | 54.9*
COC(=O)c1cc(NC(=O)CN(c2ccccc2OC)S(=O)(=O)c2ccccc2)ccc1Cl | 17.1 | -0.2 | 7.2 | 1.5 | -10.4 | 51.2*
O=C1N=c2ccccc2=C1c1sc(=S)n(CC2CCCO2)c1O (stereo not drawn) | 11.4 | -24.0 | 1.8 | 4.4 | -10.2 | -12.2
Cc1ccc(S(=O)(=O)N2CCCC2C(=O)OCc2nc3ccccc3s2)cc1 (stereo not drawn) | 17.5 | 5.5 | 5.4 | 1.9 | 58.7* | -2.9
COc1ccc(/C=N\NC(=O)c2ccc([N+](=O)[O-])c(C)c2)cc1COc1ccccc1C(N)=O | 32.5 | -20.6 | 4.7 | 2.0 | -17.4 | 7.2
Cc1ccc(-n2c(N)c(C(=O)Nc3c(C)n(C)n(-c4ccccc4)c3=O)c3nc4ccccc4nc32)cc1C | 15.8 | 36.9 | . | 1.9 | 38.2* | .
COC(=O)[C@H](Cc1ccccc1)N1Cc2ccccc2Oc2cc(Br)ccc2S1(=O)=O | . | . | -1.1 | . | . | 28.5
COC(=O)N1C[C@H](Oc2cccc3ccccc23)[C@H]2C[C@@H]1c1ccccc1O2 | . | . | -0.1 | . | . | -32.2
S=C(NCCCc1cnc[nH]1)NCCCN(Cc1ccc(Cl)cc1)c1ccc(Br)cn1 | . | . | 38.0* | . | . | 37.7
O=C(/C=C/c1cccs1)Nc1ccncc1 | 13.0 | -20.4 | 3.7 | -0.2 | -7.7 | -7.4
COc1cc(-c2c(C#N)c(N)nc3c2CCCC3)ccc1O | 0.9 | -28.7 | 6.6 | -0.2 | -17.9 | -5.1
O=C(N/N=C/c1ccco1)c1cc([N+](=O)[O-])cc([N+](=O)[O-])c1 | 63.6* | -6.3 | 7.0 | -1.2 | -14.2 | -1.4
COc1ccc(C2=NOC(Cn3nc(C(=O)NCc4cccc(C(F)(F)F)c4)cc3-c3ccccc3)C2)cc1 (stereo not drawn) | 23.9 | 0.9 | 10.8 | -3.3 | 19.2 | 54.8*
CC(=O)Nc1cccc(NC(=O)c2cc(-c3ccccn3)nc3ccc(Cl)cc23)c1 | 10.8 | -16.7 | 9.2 | 0.5 | -18.5 | 65.1*
COc1cc(N/N=C/c2ccc(N(C)C)cc2)ncn1 | 20.3 | -2.6 | -0.2 | 0.1 | -7.9 | -6.9
